Measurements reported in ChEMBL document CHEMBL4330063, “New naphthopyran analogues of LY290181 as potential tumor vascular-disrupting agents” (Eur J Med Chem, 2019).
pIC50: −log10 of the molar value. Activity calls are given as the source filed them. No cut-off for these calls is given here.

Assays:
[1] = system: 518A2; assay: Antiproliferative activity against human 518A2 cells after 72 hrs by MTT assay; format: functional, cell-based; settings: for pIC50: 518A2, 72 h
Outline: (§1)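 MTT read-out after 72 h of continuous exposure. Viability is expressed as percentage of viable cells relative to untreated controls. IC50 comes from dose-response curves. Values are means±SD of four independent experiments (two for some entries). DMSO was below 1%, with vehicle controls at equal DMSO. Precipitation was excluded spectrometrically and microscopically.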

[2] = system: HT-29; assay: Antiproliferative activity against human HT-29 cells after 72 hrs by MTT assay; format: functional, cell-based; settings: HT-29, 72 h; outline: as §1
[3] = system: A2780; assay: Antiproliferative activity against human A2780 cells after 72 hrs by SRB assay; format: functional, cell-based; settings: A2780, 72 h
Outline: (§2)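 Ovarian A2780 and cisplatin-resistant A2780cis cells were exposed for 72 h and stained with SRB. IC50 comes from dose-response curves, as means±SD of three independent experiments. Final DMSO was below 1%, with matched vehicle controls.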

[4] = Antiproliferative activity against human A2780cis cells after 72 hrs by SRB assay; format: functional, cell-based; outline: as §2
[5] = system: DLD-1; assay: Antiproliferative activity against human DLD1 cells after 72 hrs by MTT assay; format: functional, cell-based; settings: DLD-1, 72 h; outline: as §1
[6] = system: EA.hy 926; assay: Antiproliferative activity against human EAhy926 cells after 72 hrs by MTT assay; format: functional, cell-based; settings: EA.hy 926, 72 h; outline: as §1
[7] = system: PANC-1; assay: Antiproliferative activity against human PANC1 cells after 72 hrs by MTT assay; format: functional, cell-based; settings: PANC-1, 72 h; outline: as §1
[8] = Antiproliferative activity against human KB-V1/Vbl cells after 72 hrs by MTT assay; format: functional, cell-based; outline: as §1
[9] = Antiproliferative activity against human MCF7/Topo cells after 72 hrs by MTT assay; format: functional, cell-based; outline: as §1
[10] = system: EA.hy 926; assay: Antiangiogenic activity against human EAhy926 cells assessed as inhibition of tube formation on matrigel at 100 nM after 24 hrs by light microscopic analysis; format: functional, cell-based
Outline: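 Ea.Hy926 endothelial hybrid cells were seeded on matrigel with compound and examined for tubular/cord-like network formation versus untreated controls. Viability under the same conditions was checked in parallel by MTT to exclude cytotoxic effects.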

[11] = system: EA.hy 926; assay: Cytotoxicity against human EAhy926 cells at 100 nM after 24 hrs by MTT assay relative to control; format: cell-based; settings: ea.hy 926, 24 h, 0.1 µM
[12] = system: HT-29; assay: Cell cycle arrest in human HT-29 cells assessed as accumulation of cells at sub G1 phase at 100 nM after 24 hrs by propidium iodide staining-based flow cytometric analysis (reference value: 1.2 +/- 0.3%); format: functional
[13] = system: HT-29; assay: Cell cycle arrest in human HT-29 cells assessed as accumulation of cells at sub G1 phase at 250 nM after 24 hrs by propidium iodide staining-based flow cytometric analysis (reference value: 1.2 +/- 0.3%); format: functional
[14] = system: HT-29; assay: Cell cycle arrest in human HT-29 cells assessed as accumulation of cells at sub G1 phase at 350 nM after 24 hrs by propidium iodide staining-based flow cytometric analysis (reference value: 1.2 +/- 0.3%); format: functional
[15] = system: HT-29; assay: Cell cycle arrest in human HT-29 cells assessed as accumulation of cells at G1 phase at 100 nM after 24 hrs by propidium iodide staining-based flow cytometric analysis (reference value: 75.1 +/- 1.1%); format: functional
[16] = system: HT-29; assay: Cell cycle arrest in human HT-29 cells assessed as accumulation of cells at G1 phase at 250 nM after 24 hrs by propidium iodide staining-based flow cytometric analysis (reference value: 75.1 +/- 1.1%); format: functional
[17] = system: HT-29; assay: Cell cycle arrest in human HT-29 cells assessed as accumulation of cells at G1 phase at 350 nM after 24 hrs by propidium iodide staining-based flow cytometric analysis (reference value: 75.1 +/- 1.1%); format: functional
[18] = system: HT-29; assay: Cell cycle arrest in human HT-29 cells assessed as accumulation of cells at S phase at 100 nM after 24 hrs by propidium iodide staining-based flow cytometric analysis (reference value: 12.3 +/- 0.4%); format: functional
[19] = system: HT-29; assay: Cell cycle arrest in human HT-29 cells assessed as accumulation of cells at S phase at 250 nM after 24 hrs by propidium iodide staining-based flow cytometric analysis (reference value: 12.3 +/- 0.4%); format: functional
[20] = system: HT-29; assay: Cell cycle arrest in human HT-29 cells assessed as accumulation of cells at S phase at 350 nM after 24 hrs by propidium iodide staining-based flow cytometric analysis (reference value: 12.3 +/- 0.4%); format: functional
[21] = system: HT-29; assay: Cell cycle arrest in human HT-29 cells assessed as accumulation of cells at G2/M phase at 100 nM after 24 hrs by propidium iodide staining-based flow cytometric analysis (reference value: 11.4 +/- 1.4%); format: functional
[22] = system: HT-29; assay: Cell cycle arrest in human HT-29 cells assessed as accumulation of cells at G2/M phase at 250 nM after 24 hrs by propidium iodide staining-based flow cytometric analysis (reference value: 11.4 +/- 1.4%); format: functional
[23] = system: HT-29; assay: Cell cycle arrest in human HT-29 cells assessed as accumulation of cells at G2/M phase at 350 nM after 24 hrs by propidium iodide staining-based flow cytometric analysis (reference value: 11.4 +/- 1.4%); format: functional
[24] = system: 518A2; assay: Induction of apoptosis in human 518A2 cells at 100 nM after 24 hrs by TUNEL assay relative to control; format: functional
[25] = molecular target: Tubulin (Homo sapiens) (UniProt P68371+Q9H4B7+P0DPH7+P68366+Q13509+Q71U36+P04350+Q3ZCM7+P07437+P68363+Q9BQE3+Q6PEY2+Q13885+Q9BVA1+Q9BUF5); assay: Induction of microtubule disruption in human 518A2 cells at 100 nM after 3 hrs by DAPI staining-based fluorescence microscopic analysis; format: cell-based
Outline: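 Microtubule organization in 518A2 melanoma cells was checked by tubulin immunofluorescence staining after 3 h exposure to 100 nM, with DAPI as the nuclear counterstain. Images come from two independent experiments.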

[26] = system: 518A2; assay: Effect on F-actin in human 518A2 cells assessed as thick stress fibers formation at 100 nM after 3 hrs by DAPI staining-based fluorescence microscopic analysis; format: cell-based
Outline: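 518A2 melanoma cells were treated with 100 nM for 3 h. Filamentous actin was fluorescence-labelled, nuclei were counterstained with DAPI, and the cells were imaged by fluorescence microscopy. Images come from two independent experiments.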

[27] = system: 518A2; assay: Antimigratory activity against human 518A2 cells at 50 nM after 48 hrs by wound healing assay; format: functional, cell-based
[28] = system: Chorioallantoic membrane; assay: Antiangiogenic activity in Leghorn chicken embryo chorioallantoic membrane assessed as disruption of smaller blood vessels at 5 nmol after 6 hrs by light microscopic analysis; format: functional, tissue-based; settings: Gallus gallus
Outline: (§3)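 Fertilized chicken eggs, CAM assay. Compound was applied topically into a small silicon foil ring placed on the CAM. The membrane and its extraembryonal blood vessels were monitored over 24 h, with observations at 6 h and 24 h post application.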

[29] = system: Chorioallantoic membrane; assay: Antiangiogenic activity in Leghorn chicken embryo chorioallantoic membrane assessed as induction of hemorrhages at 5 nmol after 6 hrs by light microscopic analysis; format: functional, tissue-based; settings: Gallus gallus; outline: as §3
[30] = system: Chorioallantoic membrane; assay: Antiangiogenic activity in Leghorn chicken embryo chorioallantoic membrane assessed as induction of hemorrhages at 5 nmol after 24 hrs by light microscopic analysis; format: functional, tissue-based; settings: Gallus gallus; outline: as §3
[31] = system: Chorioallantoic membrane; assay: Antiangiogenic activity in Leghorn chicken embryo chorioallantoic membrane assessed as reduction in diameter of main blood vessel at 5 nmol after 24 hrs by light microscopic analysis; format: functional, tissue-based; settings: Gallus gallus; outline: as §3
[32] = system: Chorioallantoic membrane; assay: Antiangiogenic activity in Leghorn chicken embryo chorioallantoic membrane assessed as reduction in blood vessel area at 5 nmol after 6 hrs by light microscopic analysis relative to control; format: functional, tissue-based; parameters: scale not given: the % may be the effect or the level left; settings: Gallus gallus
Outline: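 The CAM assay was run with topical application into a silicon foil ring atop the CAM of fertilized chicken eggs. Area covered by blood vessels was quantified by fractal analysis relative to control.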

[33] = system: Chorioallantoic membrane; assay: Antiangiogenic activity in Leghorn chicken embryo chorioallantoic membrane assessed as effect on blood vessel length at 5 nmol after 6 hrs by light microscopic analysis; format: functional, tissue-based; settings: Gallus gallus; outline: as §3
[34] = system: A2780; assay: Antivascular activity against human A2780 cells xenografted in nude mouse assessed as tumor discoloration at 200 mg/kg administered on every other day and measured after 24 hrs; format: functional, organism-based; settings: in the assay text read “administered as single dose” for “administered on every other day”
Outline: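 Mice bore A2780 tumor xenografts. Compound was formulated in tween80/ethanol (1:1) and injected as single doses. Tumors were inspected for discoloration as a sign of vascular disruption, and treated tumors were examined histologically for hemorrhage and necrosis.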

[35] = system: Chorioallantoic membrane; assay: Antiangiogenic activity in Leghorn chicken embryo chorioallantoic membrane assessed as disruption of smaller blood vessels at 5 nmol after 24 hrs by light microscopic analysis; format: functional, tissue-based; settings: Gallus gallus; outline: as §3
[36] = system: HCT-116; assay: Antiproliferative activity against human HCT116 cells after 72 hrs by MTT assay; format: functional, cell-based; settings: HCT-116, 72 h; outline: as §1
[37] = Solubility in tween80/ethanol (1:1) solution; format: physicochemical
[38] = molecular target: Tubulin (Sus scrofa, UniProt P02554+P02550); assay: Inhibition of porcine brain tubulin polymerization after 2 hrs
[39] = system: 518A2; assay: Induction of apoptosis in human 518A2 cells assessed as accumulation at subG1 phase; format: functional, cell-based
[40] = system: 518A2; assay: Induction of cell cycle arrest in human 518A2 cells; format: functional, cell-based
[41] = system: HT-29; assay: Cell cycle arrest in human HT-29 cells assessed as accumulation of cells at G2/M phase after 24 hrs by propidium iodide staining-based flow cytometric analysis; format: functional
[42] = system: Chorioallantoic membrane; assay: Antiangiogenic activity in Leghorn chicken embryo chorioallantoic membrane assessed as reduction in size of main blood vessels at 5 nmol after 6 hrs by light microscopic analysis; format: functional, tissue-based; settings: Gallus gallus; outline: as §3
[43] = system: Chorioallantoic membrane; assay: Antiangiogenic activity in Leghorn chicken embryo chorioallantoic membrane assessed as induction of contraction at 5 nmol after 6 to 24 hrs by light microscopic analysis; format: functional, tissue-based; settings: Gallus gallus; outline: as §3
[44] = system: Chorioallantoic membrane; assay: Antiangiogenic activity in Leghorn chicken embryo chorioallantoic membrane assessed as induction of irritation at 5 nmol after 6 to 24 hrs by light microscopic analysis; format: functional, tissue-based; settings: Gallus gallus; outline: as §3
[45] = Toxicity in human A2780 cells xenografted nude mouse at 30 mg/kg administered on every other day and measured after 24 hrs; format: organism-based; settings: in vivo

SMILES | Activity [1] | pIC50 [1] | pIC50 [2] | pIC50 [3] | pIC50 [4] | pIC50 [5] | pIC50 [6] | pIC50 [7] | pIC50 [8] | pIC50 [9] | Activity [10] | Activity [11] | Activity [12] | Activity [13] | Activity [14] | Activity [15] | Activity [16] | Activity [17] | Activity [18] | Activity [19] | other results
N#CC1=C(N)Oc2c(ccc3ccccc23)C1c1cccc(C#N)c1 (stereo not drawn) | Dose-dependent effect | > 10.00 | 6.96 | 7.83 | 7.75 | 8.59 | 8.37 | > 10.00 | > 10.00 | 9.39 | Active | > 68% | 4.2% | 11.8% | 10.6% | 51% | 59.6% | 60.5% | 25.1% | 18.5% | Activity [20]: 15.6%; Activity [21]: 19.7%; Activity [22]: 10.1%; Activity [23]: 13.3%; Activity [24]: 69.4%; Activity [25]: Active; Activity [26]: Active; Activity [27]: Active; Activity [28]: Active; Activity [29]: Active; Activity [30]: inactive; Activity [31]: Active; Activity [32]: 56%; Activity [33]: Active; Activity [34]: inactive; Activity [35]: inactive
COc1c(Cl)cc(C2C(C#N)=C(N)Oc3c2ccc2ccccc32)cc1Cl (stereo not drawn) | Dose-dependent effect | 7.35 | 6.99 | 7.78 | 7.72 | 7.23 | 7.49 | 7.55 | 7.52 | 7.52 |  |  |  |  |  |  |  |  |  |  | pIC50 [36]: 7.16; solubility [37]: Insoluble
COc1c(Br)cc(C2C(C#N)=C(N)Oc3c2ccc2ccccc32)cc1Br (stereo not drawn) | Dose-dependent effect | 7.61 | 7.28 | 7.92 | 7.80 | 7.40 | 7.80 | 7.83 | 7.48 | 7.61 | Active | > 68% | 2.7% | 4.4% | 5.3% | 51.8% | 26.8% | 19.9% | 19.4% | 13.9% | pIC50 [36]: 7.72; Activity [20]: 10.6%; Activity [21]: 26.1%; Activity [22]: 55%; Activity [23]: 64.3%; Activity [24]: 46.5%; Activity [25]: Active; I50 [38]: 13 µM; Activity [26]: Active; Activity [27]: Active; Activity [29]: inactive; Activity [32]: 45%; Activity [33]: Active; Activity [39]: Active; Activity [40]: inactive; Activity [41]: Dose-dependent effect; Activity [42]: Active; Activity [43]: Active; Activity [44]: Active; Activity [45]: Toxic
